Assays:
wtBcr-Abl-Ba/F3 = assay: Antiproliferative activity on wtBcr-Abl-Ba/F3; format: cell-based, murine; settings: for cellular Bcr-Abl inhibitory activity (in words): wild-type Bcr-Abl
E255V Bcr-Abl = settings: background statement, ref not given; cited from earlier work
[1] = test system: 40 other tyrosine kinases; settings: cited from earlier work
T315I Bcr-Abl [2] = assay: Antiproliferative activity on T315I Bcr-Abl mutant Ba/F3 cells; format: cell-based, murine; settings: for EC50: Mus musculus, BaF3, read-out: cellular EC50 T315I
Outline: (§1)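 IL-3-dependent murine Ba/F3 cells were transfected with a pEYK vector carrying p210 Bcr-Abl with the point mutation. Cells were grown in RPMI 1640 with 10% FBS, 1% L-glutamine and 25 μg/mL zeocin at 37 °C under 5% CO2. Test compound was applied for 48 h, and proliferation was read by CellTiter-Glo luminescence.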

[3] = test system: panel of 80 diverse kinases; settings: cited from earlier work
Y253H Bcr-Abl = settings: background statement, ref not given; cited from earlier work
parental Ba/F3 = assay: Cytotoxicity on parental Ba/F3 cells; format: cell-based, murine; settings: Mus musculus, BaF3, read-out: cellular EC50 Wt-Ba/F3
Outline: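 Untransfected IL-3-dependent Ba/F3 cells were grown in RPMI 1640 with 10% FBS, 1% L-glutamine and 10% WEHI-conditioned medium as the IL-3 source, at 37 °C under 5% CO2. Cells were exposed to test compound for 48 h, and viability was measured by CellTiter-Glo luminescence.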

E505K Bcr-Abl = assay: Antiproliferative activity on E505K Bcr-Abl mutant Ba/F3 cells; format: cell-based, murine; settings: Mus musculus, BaF3, read-out: cellular EC50 E505K
Outline: as §1

T315I Bcr-Abl [4] = settings: cited from earlier work

Row | Structure (SMILES) | cellular Bcr-Abl inhibitory activity (in words) (wtBcr-Abl-Ba/F3) | other results
1 | FC(F)(F)Oc1ccc(Nc2ccnc(NCCN3CCOCC3)n2)cc1 [9d] | inactive | 
2 | Cc1cn(-c2cc(NC(=O)c3ccc(C)c(Nc4nccc(-c5cccnc5)n4)c3)cc(C(F)(F)F)c2)cn1 [nilotinib, reference compound] |  | EC50 (wtBcr-Abl-Ba/F3; Mus musculus, read-out: wt Bcr-Abl-Ba/F3 EC50): 0.04 µM
3 | NC(=O)c1cccc(-c2cc(Nc3ccc(OC(F)(F)F)cc3)ncn2)c1 [compound 1] | active | activity on E255V mutant (in words) (E255V Bcr-Abl): active; inhibition of 40 other tyrosine kinases in cellular assays (in words) [1]: did not inhibit; activity on T315I gatekeeper mutant (in words) (T315I Bcr-Abl [2]): inactive; inhibition of biochemical activity of a panel of 80 diverse kinases (in words) [3]: did not inhibit; activity on Y253H mutant (in words) (Y253H Bcr-Abl): active
4 | Fc1ccc(Nc2cc(-c3ccncc3)ncn2)cc1 [9h] | complete loss in activity | 
5 | FC(F)(F)Oc1ccc(Nc2ncnc(NCCN3CCOCC3)n2)cc1 [9l, N2-(2-morpholinoethyl)-N4-(4-(trifluoromethoxy)phenyl)-1,3,5-triazine-2,4-diamine] | inactive | 
6 | NC(=O)c1ccccc1-c1cc(Nc2ccc(OC(F)(F)F)cc2)ncn1 [5b] | inactive | 
7 | CN(c1ccc(OC(F)(F)F)cc1)c1cc(NCCN2CCOCC2)ncn1 [8a] | complete loss of cellular activity | 
8 | CN1CCN(C(=O)c2cc3c(Nc4ccc(OC(F)(F)F)cc4)ncnc3s2)CC1 [14d] |  | EC50 (parental Ba/F3): > 10 µM; fold more potent than 14c (wtBcr-Abl-Ba/F3; cellular Bcr-Abl EC50, versus compound lacking N-methylation (14c)): approximately 10 fold; EC50 (T315I Bcr-Abl [2]): > 10 µM; EC50 (E505K Bcr-Abl): > 10 µM
9 | CN(c1ccc(OC(F)(F)F)cc1)c1cc(-c2ccncc2)ncn1 [9g] | complete loss of cellular activity | 
10 | FC(F)(F)c1ccc(Nc2cc(-c3ccncc3)ncn2)cc1 [9j] | retained some activity | 
11 | FC(F)(F)Oc1ccc(Nc2cncc(NCCN3CCOCC3)n2)cc1 [9e] | inactive | 
12 | COc1ccc(Nc2cc(NCCN3CCOCC3)ncn2)cc1 [8b] | complete loss of activity | 
13 | FC(F)(F)Oc1ccc(CNc2cc(NCCN3CCOCC3)ncn2)cc1 [8g] | completely inactive | 
14 | FC(F)(F)Oc1ccc(-c2cc(NCCN3CCOCC3)ncn2)cc1 [8e] | complete loss of cellular activity | 
15 | FC(F)(F)Oc1ccc(Nc2ccc(NCCN3CCOCC3)nn2)cc1 [9f] | inactive | 
16 | O=C(NCCO)c1cccc(-c2cc(Nc3ccc(OC(F)(F)F)cc3)ncn2)c1 [compound 2, N-(2-Hydroxyethyl)-3-(6-(4-(trifluoromethoxy)phenylamino)pyrimidin-4-yl)benzamide] |  | synergy with nilotinib on proliferation of T315I Bcr-Abl (in words) (T315I Bcr-Abl [4]): capable of synergizing
17 | FC(F)(F)Oc1ccc(Oc2cc(NCCN3CCOCC3)ncn2)cc1 [8d] | complete loss of cellular activity | 
18 | CS(=O)(=O)Nc1ccc(-c2cc(Nc3ccc(OC(F)(F)F)cc3)ncn2)cc1 [5h] |  | EC50 (parental Ba/F3): > 10 µM; EC50 (T315I Bcr-Abl [2]): > 10 µM; EC50 (E505K Bcr-Abl): > 10 µM
